# Measurements gathered from unrelated publications.
# Long-chain-fatty-acid--AMP ligase FadD28: Long-chain-fatty-acid--AMP ligase FadD28 (Mycobacterium tuberculosis, UniProt P9WQ59)
# Neuronal acetylcholine receptor subunit alpha-4/beta-2: Neuronal acetylcholine receptor subunit alpha-4/beta-2 (Mus musculus, UniProt O70174+Q9ERK7)
# HTR7: 5-hydroxytryptamine receptor 7 (HTR7, Homo sapiens, UniProt P34969)
SMILES,target,test,setting,quantity,result
CCCCCCCCCCCC(=O)NS(=O)(=O)OC[C@H]1O[C@@H](n2cnc3c(N)ncnc32)[C@H](O)[C@@H]1O,Long-chain-fatty-acid--AMP ligase FadD28,"enzyme activity, inhibitor",,Ki,6000 nM
CN1[C@@H]2CC[C@H]1C=C(c1cncc(Br)c1)C2,Neuronal acetylcholine receptor subunit alpha-4/beta-2,"ligand displacement, radioligand",cell membranes,Ki,2.31 nM
CN(C)CCc1c[nH]c2ccccc12,HTR7,"ligand displacement, radioligand",,Ki,210 nM
CC[C@@H](CO)NC(=O)[C@@H]1C=C2c3cccc4c3c(cn4C)C[C@H]2N(C)C1,HTR7,"ligand displacement, radioligand",cell membranes,Ki,32 nM
CCCCCCCCCCCCCC(=O)NS(=O)(=O)OC[C@H]1O[C@@H](n2cnc3c(N)nc(C#CCOCCOCCOCCNC(=O)c4ccc(C(=O)O)c(-c5c6ccc(=[N+](C)C)cc-6oc6cc(N(C)C)ccc56)c4)nc32)[C@H](O)[C@@H]1O,Long-chain-fatty-acid--AMP ligase FadD28,"binding, FP",,Kd,245 nM
FC(F)(F)c1cccc(N2CCNCC2)c1,HTR7,"ligand displacement, radioligand",cell membranes,Ki,1620 nM
CCCCCCCCCCCCCC(=O)NS(=O)(=O)OC[C@H]1O[C@@H](n2cnc3c(N)ncnc32)[C@H](O)[C@@H]1O,Long-chain-fatty-acid--AMP ligase FadD28,"binding, ITC",,Kd,365 nM
CNC(C)C/C=C/c1cncc(C#Cc2ccccc2)c1 (stereo not drawn),Neuronal acetylcholine receptor subunit alpha-4/beta-2,"ligand displacement, radioligand",cell membranes,Ki,134 nM
N#Cc1ccc(C(=O)NOCc2ccc(C(F)(F)F)cc2)cc1,"NAD-dependent protein deacylase sirtuin-6 (SIRT6, Homo sapiens, UniProt Q8N6T7)","enzyme activity, inhibitor, fluorescence",,IC50,14900 nM
